Legend:
Oryctolagus cuniculus = species on record: Oryctolagus cuniculus; assay: In vitro functional antagonistic testing by obtaining ET-1 concentration response curves in rabbit carotid artery rings in the presence or absence of antagonist.
Procedure, shortened: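 Concentration-response curves to ET-1 in rabbit carotid artery rings. KB determined when at least 3 antagonist concentrations were tested; apparent KB calculated when only one concentration was used.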

Endothelin-1 receptor = target: T1, Endothelin-1 receptor (Rattus norvegicus, UniProt P26684); assay: Antagonism of [125 I]ET-1 binding to the rat endothelin receptor in vascular smooth muscle VSM-A10 cells.; format: cell-based
T1 sequence (P26684 whole entry): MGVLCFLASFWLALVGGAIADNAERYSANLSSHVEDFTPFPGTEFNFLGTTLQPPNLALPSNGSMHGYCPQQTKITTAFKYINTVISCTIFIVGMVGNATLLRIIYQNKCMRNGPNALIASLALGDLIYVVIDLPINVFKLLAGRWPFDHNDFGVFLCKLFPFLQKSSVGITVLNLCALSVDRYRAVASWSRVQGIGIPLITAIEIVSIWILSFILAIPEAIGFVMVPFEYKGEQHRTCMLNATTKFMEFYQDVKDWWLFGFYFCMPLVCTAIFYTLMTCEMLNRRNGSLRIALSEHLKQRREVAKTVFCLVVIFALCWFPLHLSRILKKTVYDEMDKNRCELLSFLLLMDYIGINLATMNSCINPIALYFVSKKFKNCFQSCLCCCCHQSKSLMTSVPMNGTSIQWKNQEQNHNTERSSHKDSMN

Rattus norvegicus = species on record: Rattus norvegicus; assay: Tested for antagonistic activity against ET-1 induced increase in intracellular [Ca2+] in VSM-A10 cells.; format: functional, cell-based
Procedure, shortened: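 A10 cells challenged with 3 nM ET-1; the rise in free intracellular Ca2+ was measured with and without compound. Values reported as IC50.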

Structure (SMILES)	IC50 (Endothelin-1 receptor) [µM]	Kb (Oryctolagus cuniculus; read-out: KB app) [µM]	also measured
Cc1noc(NS(=O)(=O)c2ccc(NCc3ccccc3)cc2)c1C	9.8	100	–
Cc1cc(NS(=O)(=O)c2cccc3c(N(C)C)cccc23)on1	8.9	–	–
Cc1[n-][o+]c(NS(=O)(=O)c2cccc([N+](=O)[O-])c2)c1C	7.8	–	–
Cc1noc(NS(=O)(=O)c2cccc3c(N(C)C)cccc23)c1Cc1ccccc1	50	–	–
CCOC(=O)c1c(C)noc1NS(=O)(=O)c1cccc2c(N(C)C)cccc12	31	–	–
Cc1noc(NS(=O)(=O)c2ccc(NC(=O)CN)cc2)c1C	6.5	–	–
Nc1ccc(S(=O)(=O)Nc2noc3c2CCCC3)cc1	32	–	–
Cc1noc(NS(=O)(=O)c2cccc3c(NCCCCCc4ccccc4)cccc23)c1C	3.05	–	–
Cc1noc(NS(=O)(=O)c2ccc(NC(=O)Nc3ccccc3)cc2)c1C	38	–	–
CN(C)c1cccc2c(S(=O)(=O)Nc3onc4c3CCCC4)cccc12	153	–	–
O=S(=O)(Nc1nccs1)c1ccc(O)cc1	30	–	–
CC(C)(C)c1cc(NS(=O)(=O)c2ccc(N)cc2)no1	> 32	–	–
Nc1ccc(S(=O)(=O)Nc2cc(-c3ccccc3)on2)cc1	> 32	–	–
Cc1noc(NC(=O)c2ccc(N)cc2)c1C	> 32	–	–
Cc1cc(NS(=O)(=O)c2ccc(O)cc2)no1	–	> 100	–
Cc1noc(NS(=O)(=O)c2ccc(NC(=S)Nc3ccccc3)cc2)c1C	4.1	–	–
Cc1noc(NS(=O)(=O)c2cccc3c(N(C)C)cccc23)c1[N+](=O)[O-]	17.3	> 100	–
Cc1noc(NS(=O)(=O)c2cccc3c(CN(C)C)cccc23)c1C	2.8	20	–
Cc1noc(NS(=O)(=O)c2cccc3c(N(C)C)cccc23)c1-c1ccccc1	15.9	–	–
Cc1noc(N(CC(=O)O)S(=O)(=O)c2ccc(N)cc2)c1C	> 32	–	–
Cc1noc(NS(=O)(=O)c2ccc(NCC(=O)O)cc2)c1C	12	–	–

Structure (SMILES)	IC50 (Endothelin-1 receptor) [µM]	Kb (Oryctolagus cuniculus; read-out: KB app) [µM]	also measured
Cc1noc(NS(=O)(=O)c2ccc(O)cc2)c1C	–	> 100	–
COC(=O)c1cccc2c(S(=O)(=O)Nc3onc(C)c3C)cccc12	3.38	–	–
Cc1cnoc1NS(=O)(=O)c1cccc2c(N(C)C)cccc12	4.9	–	–
Cc1cc(NS(=O)(=O)c2ccc(N)cc2)on1	28	–	–
CCCNc1ccc(S(=O)(=O)Nc2onc(C)c2C)cc1	27	40	–
Nc1ccc(S(=O)(=O)Nc2nncs2)cc1	57	–	–
Cc1noc(NS(=O)(=O)c2cccc3c(NCCC(c4ccccc4)c4ccccc4)cccc23)c1C	7.8	–	–
Cc1noc(NS(=O)(=O)c2cccc3c(N)cccc23)c1C	–	> 10	–
CC(=O)Nc1cccc2cc(S(=O)(=O)Nc3onc(C)c3C)ccc12	–	40	–
CC(=O)Nc1cccc2c(S(=O)(=O)Nc3onc(C)c3C)cccc12	–	–	Kb (Oryctolagus cuniculus): 11 µM
Cc1noc(N(C)S(=O)(=O)c2ccc(N)cc2)c1C	> 32	–	–
Cc1noc(NS(=O)(=O)c2cccc3c(O)cccc23)c1C	7.8	100	–
CCCCN(CCCC)c1cccc2c(S(=O)(=O)Nc3onc(C)c3C)cccc12	15.9	–	–
Cc1noc(NS(=O)(=O)c2cccc(-c3ccccc3)c2)c1C	5.4	–	–
Cc1noc(NS(=O)(=O)c2cccc3c(C(C)(C)O)cccc23)c1C	2.89	–	–
Cc1noc(NS(=O)(=O)c2cccc3c(N(C)C)cccc23)c1C [BMS-182874]	–	–	Kb (Oryctolagus cuniculus): 0.52 µM
Cc1cc(NS(=O)(=O)c2ccc(N)cc2)no1 [SULFAMETHOXAZOLE]	–	> 100	–
Nc1ccc(S(=O)(=O)Nc2nccs2)cc1 [SULFATHIAZOLE]	69	–	–
Cc1onc(NS(=O)(=O)c2ccc(N)cc2)c1C [SULFATROXAZOLE]	–	–	IC50 (Rattus norvegicus): 40 µM
CC(=O)N(c1onc(C)c1C)S(=O)(=O)c1ccc(N)cc1 [SULFISOXAZOLE ACETYL]	13	–	–
Cc1noc(NS(=O)(=O)c2ccc(N)cc2)c1C [SULFISOXAZOLE]	–	> 100	IC50 (Rattus norvegicus): 40 µM

Further lines, with some results ahead:

IC50 (Endothelin-1 receptor) [µM]	Structure (SMILES)	Kb (Oryctolagus cuniculus; read-out: KB app) [µM]	also measured
0.06	Cc1onc(NS(=O)(=O)c2cccc3c(N(C)C)cccc23)c1C	0.98	–
0.13	Cc1noc(NS(=O)(=O)c2cccc3c(N4CCCC4=O)cccc23)c1C	–	Kb (Oryctolagus cuniculus): 9.6 µM
1.4	Cc1noc(NS(=O)(=O)c2cccc3ccc(N)cc23)c1C	–	–
0.88	Cc1noc(NS(=O)(=O)c2cccc3c(NC(=O)C(C)C)cccc23)c1C	–	–
1	Cc1noc(NS(=O)(=O)c2ccc(F)cc2)c1C	40	–
0.06	CCNc1cccc2c(S(=O)(=O)Nc3onc(C)c3C)cccc12	–	Kb (Oryctolagus cuniculus): 0.5 µM
0.15	Cc1noc(NS(=O)(=O)c2cccc3c(NC(=S)Nc4ccccc4)cccc23)c1C	–	Kb (Oryctolagus cuniculus): 13 µM
1.76	Cc1noc(NS(=O)(=O)c2cccc3c(N4CCCCC4)cccc23)c1C	4	–
0.08	CCCCCNc1cccc2c(S(=O)(=O)Nc3onc(C)c3C)cccc12	–	Kb (Oryctolagus cuniculus): 0.27 µM
1.17	CCc1noc(NS(=O)(=O)c2cccc3c(N(C)C)cccc23)c1C	3	–
0.13	CNc1cccc2c(S(=O)(=O)Nc3onc(C)c3C)cccc12	–	Kb (Oryctolagus cuniculus): 1.6 µM
2.1	CCCNc1cccc(S(=O)(=O)Nc2onc(C)c2C)c1	–	Kb (Oryctolagus cuniculus): 70 µM
0.13	Cc1noc(NS(=O)(=O)c2cccc3c(N(C)C(C)C)cccc23)c1C	–	Kb (Oryctolagus cuniculus): 0.7 µM
0.27	Cc1noc(NS(=O)(=O)c2cccc3c(N4CCCCC4=O)cccc23)c1C	7	–
0.29	CCc1c(C)noc1NS(=O)(=O)c1cccc2c(N(C)C)cccc12	4	–
0.4	CCOC(=O)C(C)Nc1cccc2c(S(=O)(=O)Nc3onc(C)c3C)cccc12 (stereo not drawn)	–	Kb (Oryctolagus cuniculus): 3.1 µM
0.03	Cc1noc(NS(=O)(=O)c2cccc3c(N4CCCC4)cccc23)c1C	–	Kb (Oryctolagus cuniculus): 0.28 µM
0.66	Cc1noc(NS(=O)(=O)c2ccc3cc(N)ccc3c2)c1C	–	Kb (Oryctolagus cuniculus): 43 µM
0.02	Cc1noc(NS(=O)(=O)c2cccc3c(NC(C)C)cccc23)c1C	–	Kb (Oryctolagus cuniculus): 0.33 µM
1.96	Cc1noc(NS(=O)(=O)c2cccc3c(NCCCC(=O)O)cccc23)c1C	30	–
0.59	Cc1noc(NS(=O)(=O)c2cccc3c(NCc4ccccc4)cccc23)c1C	0.9	–

From ChEMBL document CHEMBL1128709, “Discovery and structure-activity relationships of sulfonamide ETA-selective antagonists” (J Med Chem, 1995)
